The text below walks through data of PubChem BioAssay.

Activity calls are given as the source filed them.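 How the source made its calls, unless noted: active means viability at or below 30% in both replicate assays; inconclusive means viability at or below 30% in just one of the two assays; inactive means the rest.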

A short description of experiment [1]: reducers of endogenous Her2 protein level, primary screen, SKBR3 breast tumor cells, AlphaScreen, ATP viability (AID 461;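 active means Her2 level under about 52% in both replicate screens, with viability over 70% of control, limit read from the data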;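 on Her2 level: lower value means less Her2 protein in the cells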;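 on viability: percent of carrier control wells set as 100% viability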). The following applies: 18-24 h, measured here: SKBR3 viability, ATP luminescence, at 10 µM. A general note: Alpha assays give light when donor and acceptor beads are brought close together.
The target of experiment [2] is Receptor tyrosine-protein kinase erbB-2 (Homo sapiens) (UniProt P04626). The experiment is described as above. The following applies: 18-24 h, at 10 µM, stronger effect = lower value.
Experiment [3] can be described thus: SK-BR-3 cell growth inhibitors, pilot screen, 24 h, human (AID 572;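 active means viability at or below 10% of carrier control in both of two separate runs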;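 further: compound exposure lasted between 18 and 24 h rather than exactly 24 h; 100% = carrier-treated control wells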). The conditions noted are these: SK-BR-3 viability, CellTiter-Glo luminescence, at 10 µM, stronger effect = lower value.
Experiment [4] can be described thus: HUVEC growth inhibition – cell-based, human, primary screen (AID 575).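 Further: 100% = median of untreated cell wells with 0.1% DMSO on each plate.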 The following applies: HUVEC proliferation, CellTiter-Glo luminescence, 72 h; at 10 µM; stronger effect = lower value. An outline of the steps: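 Test system: primary human umbilical vein endothelial cells. Quantity: 1250 cells/well. Compound: single 10 µM dose, 0.1% DMSO, from 5x medium stock. Timing: 72 h treatment at 37 °C. Detection: ATP-based CellTiter-Glo luminescent read. Benchmarks: vehicle and MePR control wells. Format: 384-well plates coated with collagen.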
For orientation: ATP-based viability assays read luminescence as a measure of living cells.

Experiment [5] is described as follows: growth inhibitors of H69AR lung tumor, primary screen, human, duplicate replicates (AID 580;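 active means viability at or under a set limit in both replicates, limit being median viability minus 3 SD, cut at about 48% in these data, passing the limit was not always enough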;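 further: 100% = mean luminescence of untreated wells and 0% = no signal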). The following applies: H69AR lung tumor cells viability, ATP luminescence, 72 h; at 10 µM; stronger effect = lower value.
Experiment [6] in a line: reversal of MRP1-mediated doxorubicin resistance, pilot screen, H69AR cells, doxorubicin co-treatment (AID 601;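 active means viability loss from added drug above about 55%, and viability with drug at most 40%, in both replicates, limit read from the data, passing the limit was not always enough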). The conditions noted are these: CellTiter-Glo, 72 h, at 10 µM; for differential viability (reversal): stronger effect = higher value.
Experiment [7] can be described thus: 384-well plate pilot, post-Golgi transport modulator project, inhibition of yeast transport mutant growth (AID 636; in the data active means inhibition above about 31%). The conditions noted are these: absorbance 615 nm, about 18 h, stronger effect = higher value.
Experiment [8] can be described thus: growth suppression of yeast trafficking mutant, preliminary HTS, modulators of trafficking downstream of Golgi apparatus project, 1536-format plate, OD 615 nm (AID 637; in the data active means inhibition above about 30%). The following applies: yeast transport mutant growth, absorbance 615 nm, 18 h; stronger effect = higher value.
The mark [9] stands for this setting: H69AR cells + 2 uM doxorubicin, measured here: viability with 2 uM doxorubicin, stronger effect = lower value.
Where [10] appears, read: H69AR cells, compound alone cytotoxicity.

Sequence of Receptor tyrosine-protein kinase erbB-2 (Homo sapiens) (P04626 whole entry, looked up): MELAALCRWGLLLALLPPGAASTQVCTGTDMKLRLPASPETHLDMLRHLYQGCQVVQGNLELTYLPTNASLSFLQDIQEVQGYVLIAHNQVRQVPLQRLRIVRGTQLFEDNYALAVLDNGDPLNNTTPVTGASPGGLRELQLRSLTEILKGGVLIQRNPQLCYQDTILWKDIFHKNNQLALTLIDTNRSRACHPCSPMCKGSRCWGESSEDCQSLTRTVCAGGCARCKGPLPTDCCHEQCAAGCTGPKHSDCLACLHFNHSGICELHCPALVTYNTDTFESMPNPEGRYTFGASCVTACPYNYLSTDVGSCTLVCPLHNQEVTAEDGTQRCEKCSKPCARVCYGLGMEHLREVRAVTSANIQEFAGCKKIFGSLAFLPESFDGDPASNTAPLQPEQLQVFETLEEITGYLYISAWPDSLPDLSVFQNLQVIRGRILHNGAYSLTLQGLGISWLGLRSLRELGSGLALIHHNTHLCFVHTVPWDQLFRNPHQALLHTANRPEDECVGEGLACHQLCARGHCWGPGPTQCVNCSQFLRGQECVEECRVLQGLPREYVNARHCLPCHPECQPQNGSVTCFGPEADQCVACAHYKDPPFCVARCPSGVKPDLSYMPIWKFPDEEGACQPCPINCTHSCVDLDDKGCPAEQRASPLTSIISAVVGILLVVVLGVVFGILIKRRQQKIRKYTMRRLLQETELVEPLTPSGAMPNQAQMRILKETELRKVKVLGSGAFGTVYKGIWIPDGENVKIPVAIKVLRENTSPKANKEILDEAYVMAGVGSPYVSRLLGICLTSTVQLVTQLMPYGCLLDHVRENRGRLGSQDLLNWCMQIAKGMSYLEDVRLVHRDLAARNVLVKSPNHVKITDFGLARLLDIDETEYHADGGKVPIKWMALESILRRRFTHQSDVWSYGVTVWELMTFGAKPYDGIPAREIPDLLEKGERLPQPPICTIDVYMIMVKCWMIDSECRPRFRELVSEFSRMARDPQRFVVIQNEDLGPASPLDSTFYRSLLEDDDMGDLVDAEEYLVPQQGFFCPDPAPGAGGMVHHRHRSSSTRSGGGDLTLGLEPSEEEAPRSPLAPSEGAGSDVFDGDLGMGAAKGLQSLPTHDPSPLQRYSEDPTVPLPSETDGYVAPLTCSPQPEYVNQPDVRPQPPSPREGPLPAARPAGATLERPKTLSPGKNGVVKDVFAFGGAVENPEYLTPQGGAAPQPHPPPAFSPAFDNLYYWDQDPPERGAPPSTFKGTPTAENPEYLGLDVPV

As for `Clc1ccc(CSc2nnc(Cn3cnc4ccccc43)o2)cc1`, the viability is 74.5% in experiment [1]; 74.5% (inactive) in experiment [3]; 48.2% (inactive) in experiment [4]; 99.2% (inactive) in experiment [5]; 97.2% in experiment [6] (setting [9]); 99.2% in experiment [6] (setting [10]). Moreover, the Her2 level in experiment [2] is 72% (inactive). Moreover, the differential viability (reversal) in experiment [6] (H69AR cells + 2 uM doxorubicin) was 2.03% (inactive). Besides, the inhibition in experiment [7] was -4.32% (inactive); in experiment [8], -1.8% (inactive).
With `Cc1cc(C(F)(F)F)nn1Cc1ccc(C(=O)NCc2ccco2)o1`, the viability was 97% in experiment [1]; 97% (inactive) in experiment [3]; 95.3% (inactive) in experiment [4]; 89.9% (inactive) in experiment [5]; 89.5% in experiment [6] (setting [9]); 89.9% in experiment [6] (setting [10]). The Her2 level in experiment [2] is 105% (inactive). Moreover, the differential viability (reversal) in experiment [6] (H69AR cells + 2 uM doxorubicin) is 0.38% (inactive). In addition, the inhibition is -0.53% (inactive) in experiment [7] and 0.82% (inactive) in experiment [8].
Take `COC(=O)c1cccc(NC(=O)Cc2coc3cc(OC)ccc23)c1`: the viability in experiment [1] was 102%; in experiment [3], 102% (inactive); in experiment [4], 87.1% (inactive); in experiment [5], 94.2% (inactive); in experiment [6] (setting [9]), 78.6%; in experiment [6] (setting [10]), 94.2%. In addition, the Her2 level in experiment [2] is 96.5% (inactive). Further, in experiment [6] (H69AR cells + 2 uM doxorubicin), the differential viability (reversal) is 15.6% (inactive). The figures for the inhibition in experiment [7] and in experiment [8] were 3.51% (inactive) and -6.19% (inactive), respectively.
On to `Cc1nc2ncnn2c(Nc2ccc3c(c2)OCCO3)c1C`, for which the viability in experiment [1] is 91%; in experiment [3], 91% (inactive); in experiment [4], 106% (inactive); in experiment [5], 73.7% (inactive); in experiment [6] (setting [9]), 97.3%; in experiment [6] (setting [10]), 73.7%. In addition, the Her2 level in experiment [2] was 110% (inactive). For the same compound, the differential viability (reversal) in experiment [6] (H69AR cells + 2 uM doxorubicin) was -23.6% (inactive). Moreover, the figures for the inhibition in experiment [7] and in experiment [8] were 2.8% (inactive) and 26.1% (inactive), respectively.
Turning to `CCN1CCCC1CNC(=O)CS(=O)(=O)Cc1nc(-c2ccccc2C)oc1C` (stereo not given), the viability in experiment [1] is 97%; in experiment [3], 97% (inactive); in experiment [4], 83% (inactive); in experiment [5], 88.1% (inactive); in experiment [6] (setting [9]) it was 88.1%; in experiment [6] (setting [10]) it was 88.1%. Also, the Her2 level in experiment [2] was 92.5% (inactive). For the same compound, the differential viability (reversal) in experiment [6] (H69AR cells + 2 uM doxorubicin) was 0.015% (inactive). Also, the inhibition in experiment [7] is -3.6% (inactive); in experiment [8], 1.64% (inactive).
Turning to `CCCCn1c(=O)[nH]c(=O)c2c1nc(-c1ccncc1)n2CCOC`, the viability in experiment [1] is 108%; in experiment [3], 108% (inactive); in experiment [4] it was 90.5% (inactive); in experiment [5] it was 94.2% (inactive); in experiment [6] (setting [9]), 92.2%; in experiment [6] (setting [10]), 94.2%. The Her2 level in experiment [2] is 116% (inactive). Moreover, the differential viability (reversal) in experiment [6] (H69AR cells + 2 uM doxorubicin) is 1.93% (inactive). For the same compound, the inhibition in experiment [7] was 1.43% (inactive); in experiment [8] it was -6.5% (inactive).
As to `CCOC(=O)c1c(NC(=O)CSc2nnc(-c3ccc(OC)cc3)o2)sc2c1CCC2`, the viability in experiment [1] is 88%; in experiment [3] it was 88% (inactive); in experiment [4] it was 76.1% (inactive); in experiment [5], 82.1% (inactive); in experiment [6] (setting [9]), 90.4%; in experiment [6] (setting [10]), 82.1%. The Her2 level in experiment [2] was 100% (inactive). The differential viability (reversal) in experiment [6] (H69AR cells + 2 uM doxorubicin) was -8.29% (inactive). In addition, the inhibition was -0.26% (inactive) in experiment [7] and -1.77% (inactive) in experiment [8].
For `O=C(Cn1cnc2ccccc2c1=O)NCCC(=O)N1CCN(Cc2ccccc2)CC1`, the viability in experiment [1] is 89%; in experiment [3], 89% (inactive); in experiment [4], 98.6% (inactive); in experiment [5], 89.8% (inactive); in experiment [6] (setting [9]), 85.2%; in experiment [6] (setting [10]), 89.8%. In experiment [2], the Her2 level was 90% (inactive). Further, the differential viability (reversal) in experiment [6] (H69AR cells + 2 uM doxorubicin) is 4.66% (inactive). Besides, the results for the inhibition in experiment [7] and in experiment [8] were 0.52% (inactive) and 0.98% (inactive), respectively.
As to `CCOC(=O)CSc1nc2ccccc2c(=O)n1CCN1CCOCC1`, the viability was 92.5% in experiment [1]; 92.5% (inactive) in experiment [3]; 87.6% (inactive) in experiment [4]; 95.4% (inactive) in experiment [5]; 84.4% in experiment [6] (setting [9]); 95.4% in experiment [6] (setting [10]). Moreover, in experiment [2], the Her2 level is 87.5% (inactive). In addition, the differential viability (reversal) in experiment [6] (H69AR cells + 2 uM doxorubicin) was 11% (inactive). Further, the inhibition was 0% (inactive) in experiment [7] and -6.19% (inactive) in experiment [8].
Consider `Cc1ccc(NC(=O)C2CCCN(S(=O)(=O)c3cnc[nH]3)C2)cc1F` (stereo not given), for which the viability in experiment [1] is 104%; in experiment [3] it was 104% (inactive); in experiment [4], 111% (inactive); in experiment [5], 95.1% (inactive); in experiment [6] (setting [9]), 95.3%; in experiment [6] (setting [10]), 95.1%. In addition, the Her2 level in experiment [2] was 94% (inactive). Besides, the differential viability (reversal) in experiment [6] (H69AR cells + 2 uM doxorubicin) was -0.16% (inactive). For the same compound, the inhibition in experiment [7] is -3.73% (inactive); in experiment [8] it was -3.11% (inactive).
Regarding `O=C(Nc1cccnc1N1CCOCC1)c1ccco1`, the viability in experiment [1] was 110%; in experiment [3], 110% (inactive); in experiment [4], 115% (inactive); in experiment [5], 92% (inactive); in experiment [6] (setting [9]) it was 84.2%; in experiment [6] (setting [10]), 92%. Moreover, in experiment [2], the Her2 level is 86% (inactive). In addition, in experiment [6] (H69AR cells + 2 uM doxorubicin), the differential viability (reversal) is 7.89% (inactive). Also, the inhibition in experiment [7] is -7.3% (inactive); in experiment [8] it was -4.67% (inactive).
Regarding `CCC(=O)N1CCc2cc(S(=O)(=O)CCC(=O)Nc3c(C)n(C)n(-c4ccccc4)c3=O)ccc21`, the viability in experiment [1] is 96%; in experiment [3], 96% (inactive); in experiment [4], 89.8% (inactive); in experiment [5], 94% (inactive); in experiment [6] (setting [9]) it was 87.3%; in experiment [6] (setting [10]) it was 94%. In experiment [2], the Her2 level was 104% (inactive). Moreover, in experiment [6] (H69AR cells + 2 uM doxorubicin), the differential viability (reversal) was 6.7% (inactive). In addition, the inhibition was -2.93% (inactive) in experiment [7] and -10.7% (inactive) in experiment [8].
As for `CCOc1ccc2[nH]c(=O)c(C(c3nnnn3CC3CCCO3)N3CCc4ccccc4C3)cc2c1` (stereo not given), the viability in experiment [1] is 97%; in experiment [3], 97% (inactive); in experiment [4] it was 81.1% (inactive); in experiment [5] it was 85.8% (inactive); in experiment [6] (setting [9]) it was 49.2%; in experiment [6] (setting [10]), 85.8%. Also, the Her2 level in experiment [2] was 82.5% (inactive). For the same compound, the differential viability (reversal) in experiment [6] (H69AR cells + 2 uM doxorubicin) is 36.5% (inactive). The inhibition in experiment [7] was -4.93% (inactive); in experiment [8] it was 2.62% (inactive).
As for `CCOc1ccc2[nH]c(=O)c(CN(Cc3ccccc3)C(=O)N3CCCC3)cc2c1`, the viability was 100% in experiment [1]; 100% (inactive) in experiment [3]; 78.4% (inactive) in experiment [4]; 82.1% (inactive) in experiment [5]; 80.1% in experiment [6] (setting [9]); 82.1% in experiment [6] (setting [10]). The Her2 level in experiment [2] is 77% (inactive). Besides, the differential viability (reversal) in experiment [6] (H69AR cells + 2 uM doxorubicin) is 1.97% (inactive). For the same compound, the figures for the inhibition in experiment [7] and in experiment [8] were -2.5% (inactive) and -1.9% (inactive), respectively.

For orientation: viability means a read-out of living cells in per cent, often relative to untreated cells. The term inhibition denotes the change of the read-out against control, counted positive when it falls.
